Test results as given in ChEMBL document CHEMBL1135962, “The first synthesis and antifungal activities of 9-methoxystrobilurin-type beta-substituted beta-methoxyacrylate” (2002).
Active and inactive are the calls of the source. The rule behind the calls is not given here.

Assays:
[1] = system: Penicillium citrinum; assay: Compound was evaluated for antifungal activity against penicillium ctrinum R-3703 as diameter of inhibition zone at a concentration 0.1 ug/disk and showed incomplete inhibition; type: functional
Outline: (§1)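 Disk-diffusion assay against the fungal strain named in the line. Inhibition-zone diameter was measured after 48 h incubation and is the mean of two samples. Scoring codes used: not effective, slightly effective, incomplete inhibition.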

[2] = system: Fusarium solani; assay: Compound was evaluated for antifungal activity against Fusarium solani R-2800 as diameter of inhibition zone at a concentration 10 ug/disk; NE means not effective; type: functional, organism-based; outline: as §1
[3] = system: Penicillium citrinum; assay: Compound was evaluated for antifungal activity against penicillium ctrinum R-3703 as diameter of inhibition zone at a concentration 1 ug/disk and showed incomplete inhibition; type: functional; outline: as §1
[4] = system: Aspergillus fumigatus; assay: Compound was evaluated for antifungal activity against Aspergillus fumigatum R-1301 as diameter of inhibition zone at a concentration 1 ug/disk; type: functional; outline: as §1
[5] = system: Candida albicans; assay: Compound was evaluated for antifungal activity against Candida albicans IFO 1594 as diameter of inhibition zone at a concentration 1 ug/disk and showed incomplete inhibition; type: functional; outline: as §1
[6] = system: Candida albicans; assay: Compound was evaluated for antifungal activity against Candida albicans IFO 1594 as diameter of inhibition zone at a concentration 10 ug/disk and showed incomplete inhibition; type: functional; outline: as §1
[7] = system: Saccharomyces cerevisiae; assay: Compound was evaluated for antifungal activity against Saccharomyces cerevisiae IAM 4861 as diameter of inhibition zone at a concentration 0.1 ug/disk and showed incomplete inhibition; type: functional; outline: as §1
[8] = system: Fusarium solani; assay: Compound was evaluated for antifungal activity against Fusarium solani R-2800 as diameter of inhibition zone at a concentration 0.1 ug/disk; NE means not effective; type: functional, organism-based; outline: as §1
[9] = system: Candida albicans; assay: Compound was evaluated for antifungal activity against Candida albicans IFO 1594 as diameter of inhibition zone at a concentration 0.1 ug/disk; SE means slightly effective; type: functional, organism-based; outline: as §1
[10] = system: Saccharomyces cerevisiae; assay: Compound was evaluated for antifungal activity against Saccharomyces cerevisiae IAM 4861 as diameter of inhibition zone at a concentration 1 ug/disk and showed incomplete inhibition; type: functional; outline: as §1
[11] = system: Aspergillus fumigatus; assay: Compound was evaluated for antifungal activity against Aspergillus fumigatum R-1301 as diameter of inhibition zone at a concentration 10 ug/disk; type: functional; outline: as §1
[12] = system: Aspergillus fumigatus; assay: Compound was evaluated for antifungal activity against Aspergillus fumigatum R-1301 as diameter of inhibition zone at a concentration 0.1 ug/disk; type: functional; outline: as §1
[13] = system: Fusarium solani; assay: Compound was evaluated for antifungal activity against Fusarium solani R-2800 as diameter of inhibition zone at a concentration 1 ug/disk; NE means not effective; type: functional, organism-based; outline: as §1
[14] = system: Saccharomyces cerevisiae; assay: Compound was evaluated for antifungal activity against Saccharomyces cerevisiae IAM 4861 as diameter of inhibition zone at a concentration 10 ug/disk and showed incomplete inhibition; type: functional; outline: as §1
[15] = system: Penicillium citrinum; assay: Compound was evaluated for antifungal activity against penicillium ctrinum R-3703 as diameter of inhibition zone at a concentration 10 ug/disk; type: functional; outline: as §1
[16] = system: Candida albicans; assay: Compound was evaluated for antifungal activity against Candida albicans IFO 1594 as diameter of inhibition zone at a concentration 10 ug/disk; SE means slightly effective; type: functional, organism-based; outline: as §1
[17] = system: Penicillium citrinum; assay: Compound was evaluated for antifungal activity against penicillium ctrinum R-3703 as diameter of inhibition zone at a concentration 1 ug/disk; type: functional; outline: as §1
[18] = system: Penicillium citrinum; assay: Compound was evaluated for antifungal activity against penicillium ctrinum R-3703 as diameter of inhibition zone at a concentration 0.1 ug/disk; NE means not effective; type: functional, organism-based; outline: as §1
[19] = system: Saccharomyces cerevisiae; assay: Compound was evaluated for antifungal activity against Saccharomyces cerevisiae IAM 4861 as diameter of inhibition zone at a concentration 0.1 ug/disk; NE means not effective; type: functional, organism-based; outline: as §1
[20] = system: Candida albicans; assay: Compound was evaluated for antifungal activity against Candida albicans IFO 1594 as diameter of inhibition zone at a concentration 1 ug/disk; NE means not effective; type: functional, organism-based; outline: as §1
[21] = system: Candida albicans; assay: Compound was evaluated for antifungal activity against Candida albicans IFO 1594 as diameter of inhibition zone at a concentration 0.1 ug/disk; NE means not effective; type: functional, organism-based; outline: as §1
[22] = system: Aspergillus fumigatus; assay: Compound was evaluated for antifungal activity against Aspergillus fumigatum R-1301 as diameter of inhibition zone at a concentration 0.1 ug/disk; NE means not effective; type: functional, organism-based; outline: as §1
[23] = system: Fusarium solani; assay: Compound was evaluated for antifungal activity against Fusarium solani R-2800 as diameter of inhibition zone at a concentration 1 ug/disk and showed incomplete inhibition; type: functional; outline: as §1
[24] = system: Fusarium solani; assay: Compound was evaluated for antifungal activity against Fusarium solani R-2800 as diameter of inhibition zone at a concentration 10 ug/disk and showed incomplete inhibition; type: functional; outline: as §1
[25] = system: Penicillium citrinum; assay: Compound was evaluated for antifungal activity against penicillium ctrinum R-3703 as diameter of inhibition zone at a concentration 1 ug/disk; NE means not effective; type: functional, organism-based; outline: as §1
[26] = system: Penicillium citrinum; assay: Compound was evaluated for antifungal activity against penicillium ctrinum R-3703 as diameter of inhibition zone at a concentration 0.1 ug/disk; SE means slightly effective; type: functional, organism-based; outline: as §1
[27] = system: Aspergillus fumigatus; assay: Compound was evaluated for antifungal activity against Aspergillus fumigatum R-1301 as diameter of inhibition zone at a concentration 10 ug/disk; NE means not effective; type: functional, organism-based; outline: as §1
[28] = system: Aspergillus fumigatus; assay: Compound was evaluated for antifungal activity against Aspergillus fumigatum R-1301 as diameter of inhibition zone at a concentration 1 ug/disk; NE means not effective; type: functional, organism-based; outline: as §1
[29] = system: Saccharomyces cerevisiae; assay: Compound was evaluated for antifungal activity against Saccharomyces cerevisiae IAM 4861 as diameter of inhibition zone at a concentration 10 ug/disk; SE means slightly effective; type: functional, organism-based; outline: as §1
[30] = system: Saccharomyces cerevisiae; assay: Compound was evaluated for antifungal activity against Saccharomyces cerevisiae IAM 4861 as diameter of inhibition zone at a concentration 1 ug/disk; NE means not effective; type: functional, organism-based; outline: as §1
[31] = system: Penicillium citrinum; assay: Compound was evaluated for antifungal activity against penicillium ctrinum R-3703 as diameter of inhibition zone at a concentration 10 ug/disk; NE means not effective; type: functional, organism-based; outline: as §1
[32] = system: Candida albicans; assay: Compound was evaluated for antifungal activity against Candida albicans IFO 1594 as diameter of inhibition zone at a concentration 10 ug/disk; NE means not effective; type: functional, organism-based; outline: as §1
[33] = system: Saccharomyces cerevisiae; assay: Compound was evaluated for antifungal activity against Saccharomyces cerevisiae IAM 4861 as diameter of inhibition zone at a concentration 10 ug/disk; NE means not effective; type: functional, organism-based; outline: as §1
[34] = system: Penicillium citrinum; assay: Compound was evaluated for antifungal activity against penicillium ctrinum R-3703 as diameter of inhibition zone at a concentration 1 ug/disk; SE means slightly effective; type: functional, organism-based; outline: as §1
[35] = system: Saccharomyces cerevisiae; assay: Compound was evaluated for antifungal activity against Saccharomyces cerevisiae IAM 4861 as diameter of inhibition zone at a concentration 10 ug/disk; type: functional, organism-based
Outline: (§2)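 Disk-diffusion assay against the listed yeast strains (C. albicans IFO 1594; S. cerevisiae IAM 4861). Inhibition-zone diameter read after 48 hr incubation, reported as the mean of two samples. Activity scored as not effective, slightly effective, or incomplete inhibition where applicable.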

[36] = system: Candida albicans; assay: Compound was evaluated for antifungal activity against Candida albicans IFO 1594 as diameter of inhibition zone at a concentration 10 ug/disk; type: functional, organism-based; outline: as §2
[37] = system: Saccharomyces cerevisiae; assay: Compound was evaluated for antifungal activity against Saccharomyces cerevisiae IAM 4861 as diameter of inhibition zone at a concentration 1 ug/disk; SE means slightly effective; type: functional, organism-based; outline: as §1

## CO\C=C(C(=O)OC)/C(C)=C(\C=C\c1ccccc1)OC [9-METHOXYSTROBILURIN A]
[1]
  Inhibition zone: 19 mm
[2]
  Inhibition zone: inactive
[3]
  Inhibition zone: 23 mm
[4]
  Inhibition zone: 28 mm
[5]
  Inhibition zone: 32 mm
[6]
  Inhibition zone: 42 mm
[7]
  Inhibition zone: 13 mm
[8]
  Inhibition zone: inactive
[9]
  Inhibition zone: Slightly Effective
[10]
  Inhibition zone: 39 mm
[11]
  Inhibition zone: 38 mm
[12]
  Inhibition zone: 16 mm
[13]
  Inhibition zone: inactive
[14]
  Inhibition zone: 44 mm
[15]
  Inhibition zone: 33 mm

## COC(=O)/C=C(/OC)[C@H](C)[C@H](/C=C/c1ccccc1)OC (racemic) [listing 1 of 2 here]
[6]
  Inhibition zone: 14 mm
[11]
  Inhibition zone: 23 mm
[14]
  Inhibition zone: 39 mm
[15]
  Inhibition zone: 26 mm

## COC(=O)C=C(OC)/C(C)=C(\C=C\c1ccc(OC)c(OC)c1)OC
[16]
  Inhibition zone: Slightly effective
[17]
  Inhibition zone: 18 mm
[18]
  Inhibition zone: inactive
[19]
  Inhibition zone: inactive
[20]
  Inhibition zone: inactive
[2]
  Inhibition zone: inactive
[21]
  Inhibition zone: inactive
[4]
  Inhibition zone: 8 mm
[8]
  Inhibition zone: inactive
[22]
  Inhibition zone: inactive
[10]
  Inhibition zone: 12 mm
[11]
  Inhibition zone: 12 mm
[13]
  Inhibition zone: inactive
[14]
  Inhibition zone: 18 mm
[15]
  Inhibition zone: 33 mm

## COC(=O)\C=C(OC)/C(C)=C(\C=C\c1ccccc1)OC
[17]
  Inhibition zone: 17 mm
[18]
  Inhibition zone: inactive
[19]
  Inhibition zone: inactive
[21]
  Inhibition zone: inactive
[23]
  Inhibition zone: 22 mm
[4]
  Inhibition zone: 17 mm
[5]
  Inhibition zone: 27 mm
[6]
  Inhibition zone: 32 mm
[8]
  Inhibition zone: inactive
[22]
  Inhibition zone: inactive
[10]
  Inhibition zone: 30 mm
[11]
  Inhibition zone: 36 mm
[24]
  Inhibition zone: 30 mm
[14]
  Inhibition zone: 46 mm
[15]
  Inhibition zone: 42 mm

## COC(=O)\C=C(OC)/C(C)=C(\C=C\c1ccc2ccccc2c1)OC
[18]
  Inhibition zone: inactive
[19]
  Inhibition zone: inactive
[21]
  Inhibition zone: inactive
[23]
  Inhibition zone: 19 mm
[4]
  Inhibition zone: 10 mm
[5]
  Inhibition zone: 8 mm
[6]
  Inhibition zone: 14 mm
[25]
  Inhibition zone: inactive
[8]
  Inhibition zone: inactive
[22]
  Inhibition zone: inactive
[10]
  Inhibition zone: 15 mm
[11]
  Inhibition zone: 16 mm
[24]
  Inhibition zone: 27 mm
[14]
  Inhibition zone: 21 mm
[15]
  Inhibition zone: 13 mm

## COC(=O)\C=C(OC)/C(C)=C(\C=C\c1cccs1)OC
[17]
  Inhibition zone: 21 mm
[19]
  Inhibition zone: inactive
[2]
  Inhibition zone: inactive
[21]
  Inhibition zone: inactive
[4]
  Inhibition zone: 20 mm
[5]
  Inhibition zone: 16 mm
[6]
  Inhibition zone: 32 mm
[26]
  Inhibition zone: Slightly effective
[8]
  Inhibition zone: inactive
[22]
  Inhibition zone: inactive
[10]
  Inhibition zone: 31 mm
[11]
  Inhibition zone: 29 mm
[13]
  Inhibition zone: inactive
[14]
  Inhibition zone: 49 mm
[15]
  Inhibition zone: 40 mm

## COC(=O)\C=C(OC)/C(C)=C(\C=C\c1cccc2ccccc12)OC
[18]
  Inhibition zone: inactive
[19]
  Inhibition zone: inactive
[20]
  Inhibition zone: inactive
[2]
  Inhibition zone: inactive
[27]
  Inhibition zone: inactive
[21]
  Inhibition zone: inactive
[28]
  Inhibition zone: inactive
[29]
  Inhibition zone: Slightly effective
[30]
  Inhibition zone: inactive
[25]
  Inhibition zone: inactive
[31]
  Inhibition zone: inactive
[8]
  Inhibition zone: inactive
[22]
  Inhibition zone: inactive
[32]
  Inhibition zone: inactive
[13]
  Inhibition zone: inactive

## COC(=O)/C=C(/OC)[C@@H](C)[C@H](/C=C/c1ccccc1)OC (racemic)
[18]
  Inhibition zone: inactive
[19]
  Inhibition zone: inactive
[20]
  Inhibition zone: inactive
[2]
  Inhibition zone: inactive
[27]
  Inhibition zone: inactive
[21]
  Inhibition zone: inactive
[28]
  Inhibition zone: inactive
[33]
  Inhibition zone: inactive
[30]
  Inhibition zone: inactive
[25]
  Inhibition zone: inactive
[31]
  Inhibition zone: inactive
[8]
  Inhibition zone: inactive
[22]
  Inhibition zone: inactive
[32]
  Inhibition zone: inactive
[13]
  Inhibition zone: inactive

## COC(=O)/C=C(/OC)[C@H](C)[C@H](/C=C/c1ccccc1)OC [listing 1 of 2 here]
[18]
  Inhibition zone: inactive
[19]
  Inhibition zone: inactive
[20]
  Inhibition zone: inactive
[2]
  Inhibition zone: inactive
[21]
  Inhibition zone: inactive
[28]
  Inhibition zone: inactive
[8]
  Inhibition zone: inactive
[22]
  Inhibition zone: inactive
[34]
  Inhibition zone: Slightly effective
[13]
  Inhibition zone: inactive

## NYSTATIN
[35]
  Inhibition zone: 18 mm
[2]
  Inhibition zone: inactive
[36]
  Inhibition zone: 16 mm
[11]
  Inhibition zone: 16 mm
[15]
  Inhibition zone: 10 mm

## COC(=O)/C=C(/OC)[C@H](C)[C@H](/C=C/c1ccccc1)OC (racemic) [listing 2 of 2 here]
[18]
  Inhibition zone: inactive
[19]
  Inhibition zone: inactive
[20]
  Inhibition zone: inactive
[2]
  Inhibition zone: inactive
[21]
  Inhibition zone: inactive
[28]
  Inhibition zone: inactive
[8]
  Inhibition zone: inactive
[22]
  Inhibition zone: inactive
[37]
  Inhibition zone: Slightly effective
[34]
  Inhibition zone: Slightly effective
[13]
  Inhibition zone: inactive

## COC(=O)/C=C(/OC)[C@H](C)[C@H](/C=C/c1ccccc1)OC [listing 2 of 2 here]
[6]
  Inhibition zone: 20 mm
[10]
  Inhibition zone: 25 mm
[14]
  Inhibition zone: 43 mm
[15]
  Inhibition zone: 28 mm
